Laboratory results: ChEMBL document CHEMBL5661972, “In vitro biological activity of a novel small-molecule inhibitor of polo-like kinase 1” (Mol Cancer Ther, 2007)
Activity calls are given as the source filed them. The rule behind the calls is not given here.

Assays:
NCI-H460 = assay: Induction of apoptosis in human NCI-H460 cells assessed as PARP cleavage at 5 micromol/L incubated for 22 to 72 hrs by Western blotting analysis; type: functional, cell-based; settings: dose 5.0 µmol/L, time 22-72 hrs
Procedure, shortened: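 H460 cells seeded at 320,000 per well in six-well plates and given 5 μmol/L for 22, 30, 46, 55 and 72 h. Lysed in caspase assay buffer, run on 4–12% Bis-Tris gels and immunoblotted with an anti-PARP antibody that detects both the 116-kDa intact protein and the 85-kDa fragment.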

NHDF [1] = assay: Induction of cell cycle arrest in human HDF cells assessed as accumulation of cells at S phase at 3 micromol/L incubated for 24 hrs by propidium iodide staining based flow cytometry analysis (reference value: 13.2 %); type: toxicity; settings: 3 µM, dose 3 µmol/L
Procedure, shortened: (§1)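 Cells seeded in six-well plates at densities that keep them in log growth (HDF 120,000, 60,000 or 30,000; H460 100,000, 50,000 or 25,000 per well for 24, 48 or 72 h). Treated with 1 or 3 μmol/L. Floating and adherent cells collected, ethanol-fixed, permeabilized with Triton X-100 and stained with propidium iodide. DNA content read by flow cytometry as % singlet cells.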

Aurora kinase A = target: T1, Aurora kinase A (Homo sapiens, UniProt O14965); assay: Inhibition of Aurora A (unknown origin)
T1 sequence (O14965 whole entry): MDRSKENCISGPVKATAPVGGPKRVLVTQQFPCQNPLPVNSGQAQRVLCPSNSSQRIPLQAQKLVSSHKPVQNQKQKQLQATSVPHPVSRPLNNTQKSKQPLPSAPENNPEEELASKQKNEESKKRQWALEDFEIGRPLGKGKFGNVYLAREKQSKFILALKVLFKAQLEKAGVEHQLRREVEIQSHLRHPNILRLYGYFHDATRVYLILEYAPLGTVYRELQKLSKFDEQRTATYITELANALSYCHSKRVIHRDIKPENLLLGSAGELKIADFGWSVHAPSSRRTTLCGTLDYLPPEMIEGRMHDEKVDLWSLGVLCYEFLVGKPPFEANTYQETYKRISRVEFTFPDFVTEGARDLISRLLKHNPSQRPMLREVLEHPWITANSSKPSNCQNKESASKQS

[2] = Selectivity ratio of IC50 for cytotoxicity against human HDF cells to IC50 for antiproliferative activity against human MCF7 cells; type: toxicity, cell-based; settings: HDF cells versus MCF7 cells, read-out: Ratio IC50
NHDF [3] = assay: Induction of cell cycle arrest in human HDF cells assessed as accumulation of cells at G2-M phase at 1 micromol/L incubated for 48 hrs by propidium iodide staining based flow cytometry analysis (reference value: 14.3 %); type: toxicity; settings: 1 µM, dose 1 µmol/L; procedure, shortened: as §1
[4] = Cytotoxicity against human HDF cells assessed as outgrowth of cells at 3.3 micromol/L incubated for 72 hrs by methylene blue staining based analysis relative to control; type: toxicity, cell-based; settings: HDF cells (NHDF, human dermal fibroblasts), dose 3.3 µmol/L, read-out: Activity
Procedure, shortened: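 HDF seeded at 1,300 and H460 at 600 per well in 96-well plates. After 24 h, exposed to vehicle (0.3% DMSO) or compound at 0.37–30 μmol/L for 72 h. Wells were then washed with PBS and refed with drug-free medium containing gentamicin. Regrowth was followed by methylene blue staining at set time points over 13 days in total.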

[5] = target: Serine/threonine-protein kinase PLK3 (Homo sapiens, UniProt Q9H4B4); assay: Inhibition of human PLK3 expressed in baculovirus infected in Trichoplusia ni cells using Biotin-Ahx-SFNDTLDFD as substrate in presence of ATP by TopCount scintillation proximity assay; parameters: species or system Trichoplusia ni cell
Procedure, shortened: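 Full-length PLK3 (5 nmol/L) from baculovirus-infected Trichoplusia ni cells in 25 mmol/L HEPES pH 7.2, 15 mmol/L MgCl2, 1 μmol/L ATP with [γ-33P]ATP, 1 μmol/L biotinylated peptide, BSA, DTT. Incubated 1–1.5 h at 22°C in the linear range. Stopped with EDTA plus streptavidin SPA beads, then counted or imaged. Signal above EDTA background taken as percent inhibition versus DMSO wells.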

NHDF [6] = assay: Induction of cell cycle arrest in human HDF cells assessed as accumulation of cells at Sub-2N phase at 1 micromol/L incubated for 48 hrs by propidium iodide staining based flow cytometry analysis (reference value: 0.5 %); type: toxicity; settings: 1 µM, dose 1 µmol/L; procedure, shortened: as §1
NHDF [7] = assay: Induction of cell cycle arrest in human HDF cells assessed as accumulation of cells at >4N phase at 1 micromol/L incubated for 24 hrs by propidium iodide staining based flow cytometry analysis (reference value: 2.4 %); type: toxicity; settings: 1 µM, dose 1 µmol/L; procedure, shortened: as §1
[8] = target: Vascular endothelial growth factor receptor 2 (Homo sapiens, UniProt P35968); assay: Inhibition of VEGFR2 (unknown origin)
NHDF [9] = assay: Induction of cell cycle arrest in human HDF cells assessed as accumulation of cells at G1 phase at 1 micromol/L incubated for 72 hrs by propidium iodide staining based flow cytometry analysis (reference value: 85.6 %); type: toxicity; settings: 1 µM, dose 1 µmol/L; procedure, shortened: as §1
NHDF [10] = assay: Induction of cell cycle arrest in human HDF cells assessed as accumulation of cells at G1 phase at 3 micromol/L incubated for 72 hrs by propidium iodide staining based flow cytometry analysis (reference value: 85.6 %); type: toxicity; settings: 3 µM, dose 3 µmol/L; procedure, shortened: as §1
[11] = Selectivity ratio of IC50 for cytotoxicity against human HDF cells to IC50 for antiproliferative activity against human BT-474 cells; type: toxicity, cell-based; settings: HDF cells versus BT-474 cells, read-out: Ratio IC50

Chain of Vascular endothelial growth factor receptor 2 (P35968 whole entry): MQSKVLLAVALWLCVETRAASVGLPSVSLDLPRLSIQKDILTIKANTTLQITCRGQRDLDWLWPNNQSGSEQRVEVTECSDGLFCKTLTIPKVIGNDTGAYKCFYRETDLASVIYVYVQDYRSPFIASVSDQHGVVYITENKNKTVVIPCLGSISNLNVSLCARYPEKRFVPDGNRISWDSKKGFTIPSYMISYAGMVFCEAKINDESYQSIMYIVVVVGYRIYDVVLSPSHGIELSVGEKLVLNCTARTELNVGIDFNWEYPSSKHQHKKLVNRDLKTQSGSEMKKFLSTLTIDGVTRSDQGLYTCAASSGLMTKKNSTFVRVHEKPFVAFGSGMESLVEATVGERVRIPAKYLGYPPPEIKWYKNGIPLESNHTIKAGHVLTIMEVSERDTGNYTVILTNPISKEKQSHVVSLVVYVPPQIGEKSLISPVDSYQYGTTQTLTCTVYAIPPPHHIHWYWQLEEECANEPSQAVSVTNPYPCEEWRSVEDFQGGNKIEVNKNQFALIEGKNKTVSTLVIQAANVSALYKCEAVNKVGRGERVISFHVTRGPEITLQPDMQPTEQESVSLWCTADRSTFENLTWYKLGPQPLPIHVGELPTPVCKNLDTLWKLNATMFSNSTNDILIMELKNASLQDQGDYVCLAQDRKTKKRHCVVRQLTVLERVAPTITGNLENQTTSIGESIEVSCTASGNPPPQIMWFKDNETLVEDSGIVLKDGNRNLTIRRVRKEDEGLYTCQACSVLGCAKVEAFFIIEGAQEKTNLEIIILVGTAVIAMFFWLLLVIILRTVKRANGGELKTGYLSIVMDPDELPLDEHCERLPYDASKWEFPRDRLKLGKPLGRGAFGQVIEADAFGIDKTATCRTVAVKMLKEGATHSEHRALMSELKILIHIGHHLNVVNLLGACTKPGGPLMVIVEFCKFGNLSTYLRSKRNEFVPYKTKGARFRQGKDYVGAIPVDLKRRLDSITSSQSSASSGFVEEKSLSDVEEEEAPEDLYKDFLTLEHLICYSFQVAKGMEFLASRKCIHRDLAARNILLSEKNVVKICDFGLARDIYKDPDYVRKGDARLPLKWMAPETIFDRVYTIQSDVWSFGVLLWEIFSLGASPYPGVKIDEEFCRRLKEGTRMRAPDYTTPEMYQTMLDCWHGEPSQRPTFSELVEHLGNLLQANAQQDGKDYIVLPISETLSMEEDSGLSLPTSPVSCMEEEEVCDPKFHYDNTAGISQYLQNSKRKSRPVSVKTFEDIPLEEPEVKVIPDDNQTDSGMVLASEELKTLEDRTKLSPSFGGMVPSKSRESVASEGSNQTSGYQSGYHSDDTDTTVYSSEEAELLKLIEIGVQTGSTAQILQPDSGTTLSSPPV
Chain of Serine/threonine-protein kinase PLK3 (Q9H4B4 whole entry): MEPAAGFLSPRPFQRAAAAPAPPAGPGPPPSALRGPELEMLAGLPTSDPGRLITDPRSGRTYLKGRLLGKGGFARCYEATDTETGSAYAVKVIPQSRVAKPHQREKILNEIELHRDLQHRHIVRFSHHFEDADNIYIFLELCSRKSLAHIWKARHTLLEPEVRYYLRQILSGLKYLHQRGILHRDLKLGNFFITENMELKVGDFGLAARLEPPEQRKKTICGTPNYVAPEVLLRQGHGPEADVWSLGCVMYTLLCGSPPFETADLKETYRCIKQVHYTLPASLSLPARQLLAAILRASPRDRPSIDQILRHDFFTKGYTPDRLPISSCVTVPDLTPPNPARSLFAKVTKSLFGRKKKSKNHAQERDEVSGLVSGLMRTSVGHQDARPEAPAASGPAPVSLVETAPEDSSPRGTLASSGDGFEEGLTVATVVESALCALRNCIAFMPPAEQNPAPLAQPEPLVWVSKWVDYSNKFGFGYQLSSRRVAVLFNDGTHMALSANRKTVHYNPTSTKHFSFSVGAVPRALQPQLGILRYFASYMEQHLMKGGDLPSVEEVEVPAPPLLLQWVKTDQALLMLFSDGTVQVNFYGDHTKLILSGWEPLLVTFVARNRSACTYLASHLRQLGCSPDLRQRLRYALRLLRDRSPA

IC50 (Aurora kinase A): 4800 nM
IC50 [5]: 9.1 nM
IC50 [8]: 360 nM
SMILES: COc1cc2ncn(-c3cc(OCc4ccccc4C(F)(F)F)c(C(N)=O)s3)c2cc1OC [GW843682X]
Activity (NCI-H460): Active
Activity (NHDF [1]): 4.2%
selectivity ratio [2]: > 10
Activity (NHDF [3]): 27%
viability at 72 h, 3.3 µM [4]: ~30%
Activity (NHDF [6]): 0.9%
Activity (NHDF [7]): 3.5%
Activity (NHDF [9]): 66.2%
Activity (NHDF [10]): 5.6%
selectivity ratio [11]: > 10
